Data published in ChEMBL document CHEMBL1139655, “Antimicrobial beta-peptoids by a block synthesis approach” (2006).
Converted amounts (≈) assume the structure as drawn.

Test system: Escherichia coli
Test: Antimicrobial activity against Escherichia coli ATCC 25922
Format: functional
Procedure, shortened: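 Broth microdilution in trypticase soy broth; 2-fold serial dilutions giving final 512 to 1 µg/mL. Inoculum E. coli ATCC 25922 in TSB, final […] as printed. Incubated 37 °C for 24 h in plate reader, OD600 read every 20 min. MIC taken as lowest concentration preventing growth at 24 h.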

| Compound | MIC [µg/mL] |
| --- | --- |
| CC(=O)NCCC(=O)N(CCC(=O)N(CCCCN)CCC(=O)NCCC(=O)N(CCC(=O)N(CCCCN)CCC(=O)N[C@@H](CCCCN)C(N)=O)CC(C)C)CC(C)C | > 512 |
| CC(=O)N(CCC(=O)N(CCN)CCC(=O)N(CCN)CCC(=O)N(CCC(=O)N(CCN)CCC(=O)N(CCN)CCC(=O)N[C@@H](CCCCN)C(N)=O)CC(C)C)CC(C)C | > 512 |
| CC(=O)NCCC(=O)N(CCC(=O)N(CCCN(C)C)CCC(=O)NCCC(=O)N(CCC(=O)N(CCCN(C)C)CCC(=O)NCCC(=O)N(CCC(=O)N(CCCN(C)C)CCC(=O)NCCC(=O)N(CCC(=O)N(CCCN(C)C)CCC(=O)NCCC(=O)N(CCC(=O)N(CCCN(C)C)CCC(=O)NCCC(=O)N(CCC(=O)N(CCCN(C)C)CCC(=O)NCCC(=O)N(CCC(=O)N(CCCN(C)C)CCC(=O)NCCC(=O)N(CCC(=O)N(CCCN(C)C)CCC(=O)N[C@@H](CCCCN)C(N)=O)CC(C)C)CC(C)C)CC(C)C)CC(C)C)CC(C)C)CC(C)C)CC(C)C)CC(C)C | > 512 |
| CC(=O)N(CCC(=O)N(CCC(=O)N(CCCN(C)C)CCC(=O)N(CCC(=O)N(CCC(=O)N(CCCN(C)C)CCC(=O)N(CCC(=O)N(CCC(=O)N(CCCN(C)C)CCC(=O)N[C@@H](CCCCN)C(N)=O)CC(C)C)Cc1ccccc1)CC(C)C)Cc1ccccc1)CC(C)C)Cc1ccccc1 | 512 (≈ 337 µM) |
| CC(=O)N(CCC(=O)N(CCC(=O)N(CCCCN)CCC(=O)N[C@@H](CCCCN)C(N)=O)CC(C)C)CC(C)C | > 512 |
| CC(=O)N(CCC(=O)N(CCC(=O)N(CCCCN)CCC(=O)N(CCC(=O)N(CCC(=O)N(CCCCN)CCC(=O)N[C@@H](CCCCN)C(N)=O)CC(C)C)CC(C)C)CC(C)C)CC(C)C | > 512 |
| CC(=O)N(CCC(=O)N(CCC(=O)N(CCCCN)CCC(=O)N(CCC(=O)N(CCC(=O)N(CCCCN)CCC(=O)N(CCC(=O)N(CCC(=O)N(CCCCN)CCC(=O)N[C@@H](CCCCN)C(N)=O)CC(C)C)CC(C)C)CC(C)C)CC(C)C)CC(C)C)CC(C)C | > 512 |
| CC(=O)N(CCC(=O)N(CCC(=O)N(CCN)CCC(=O)N(CCC(=O)N(CCC(=O)N(CCN)CCC(=O)N(CCC(=O)N(CCC(=O)N(CCN)CCC(=O)N[C@@H](CCCCN)C(N)=O)CC(C)C)CC(C)C)CC(C)C)CC(C)C)CC(C)C)CC(C)C | > 512 |
| CC(=O)NCCC(=O)N(CCC(=O)N(CCCCN)CCC(=O)NCCC(=O)N(CCC(=O)N(CCCCN)CCC(=O)NCCC(=O)N(CCC(=O)N(CCCCN)CCC(=O)N[C@@H](CCCCN)C(N)=O)CC(C)C)CC(C)C)CC(C)C | 512 (≈ 424 µM) |
| CC(=O)NCCC(=O)N(CCC(=O)N(CCCN(C)C)CCC(=O)NCCC(=O)N(CCC(=O)N(CCCN(C)C)CCC(=O)NCCC(=O)N(CCC(=O)N(CCCN(C)C)CCC(=O)NCCC(=O)N(CCC(=O)N(CCCN(C)C)CCC(=O)NCCC(=O)N(CCC(=O)N(CCCN(C)C)CCC(=O)N[C@@H](CCCCN)C(N)=O)CC(C)C)CC(C)C)CC(C)C)CC(C)C)CC(C)C | > 512 |
| CC(=O)NCCC(=O)N(CCC(=O)N(CCN)CCC(=O)NCCC(=O)N(CCC(=O)N(CCN)CCC(=O)NCCC(=O)N(CCC(=O)N(CCN)CCC(=O)NCCC(=O)N(CCC(=O)N(CCN)CCC(=O)NCCC(=O)N(CCC(=O)N(CCN)CCC(=O)NCCC(=O)N(CCC(=O)N(CCN)CCC(=O)NCCC(=O)N(CCC(=O)N(CCN)CCC(=O)NCCC(=O)N(CCC(=O)N(CCN)CCC(=O)N[C@@H](CCCCN)C(N)=O)CC(C)C)CC(C)C)CC(C)C)CC(C)C)CC(C)C)CC(C)C)CC(C)C)CC(C)C | 256 (≈ 95.3 µM) |
| CC(=O)NCCC(=O)N(CCC(=O)N(CCCN(C)C)CCC(=O)NCCC(=O)N(CCC(=O)N(CCCN(C)C)CCC(=O)NCCC(=O)N(CCC(=O)N(CCCN(C)C)CCC(=O)NCCC(=O)N(CCC(=O)N(CCCN(C)C)CCC(=O)NCCC(=O)N(CCC(=O)N(CCCN(C)C)CCC(=O)NCCC(=O)N(CCC(=O)N(CCCN(C)C)CCC(=O)NCCC(=O)N(CCC(=O)N(CCCN(C)C)CCC(=O)N[C@@H](CCCCN)C(N)=O)CC(C)C)CC(C)C)CC(C)C)CC(C)C)CC(C)C)CC(C)C)CC(C)C | > 512 |

More lines, now with the values ahead:

| MIC [µg/mL] | Compound |
| --- | --- |
| 128 (≈ 84.1 µM) | CC(=O)N(CCC(=O)N(CCCN(C)C)CCC(=O)N(CCC(=O)N(CCC(=O)N(CCCN(C)C)CCC(=O)N(CCC(=O)N(CCC(=O)N(CCCN(C)C)CCC(=O)N(CCC(=O)N[C@@H](CCCCN)C(N)=O)CC(C)C)Cc1ccccc1)CC(C)C)Cc1ccccc1)CC(C)C)Cc1ccccc1 |
| 128 (≈ 44.8 µM) | CC(=O)N(CCC(=O)N(CCCN(C)C)CCC(=O)N(CCC(=O)N(CCC(=O)N(CCCN(C)C)CCC(=O)N(CCC(=O)N(CCC(=O)N(CCCN(C)C)CCC(=O)N(CCC(=O)N(CCC(=O)N(CCCN(C)C)CCC(=O)N(CCC(=O)N(CCC(=O)N(CCCN(C)C)CCC(=O)N(CCC(=O)N(CCC(=O)N(CCCN(C)C)CCC(=O)N(CCC(=O)N[C@@H](CCCCN)C(N)=O)CC(C)C)Cc1ccccc1)CC(C)C)Cc1ccccc1)CC(C)C)Cc1ccccc1)CC(C)C)Cc1ccccc1)CC(C)C)Cc1ccccc1)CC(C)C)Cc1ccccc1 |
| 128 (≈ 53.9 µM) | CC(=O)NCCC(=O)N(CCC(=O)N(CCN)CCC(=O)NCCC(=O)N(CCC(=O)N(CCN)CCC(=O)NCCC(=O)N(CCC(=O)N(CCN)CCC(=O)NCCC(=O)N(CCC(=O)N(CCN)CCC(=O)NCCC(=O)N(CCC(=O)N(CCN)CCC(=O)NCCC(=O)N(CCC(=O)N(CCN)CCC(=O)NCCC(=O)N(CCC(=O)N(CCN)CCC(=O)N[C@@H](CCCCN)C(N)=O)CC(C)C)CC(C)C)CC(C)C)CC(C)C)CC(C)C)CC(C)C)CC(C)C |
| 256 (≈ 154 µM) | CC(=O)N(CCC(=O)N(CCC(=O)N(CCN)CCC(=O)N(CCC(=O)N(CCC(=O)N(CCN)CCC(=O)N(CCC(=O)N(CCC(=O)N(CCN)CCC(=O)N(CCC(=O)N(CCC(=O)N(CCN)CCC(=O)N[C@@H](CCCCN)C(N)=O)CC(C)C)CC(C)C)CC(C)C)CC(C)C)CC(C)C)CC(C)C)CC(C)C)CC(C)C |
| 128 (≈ 53.1 µM) | CC(=O)N(CCC(=O)N(CCCN(C)C)CCC(=O)N(CCC(=O)N(CCC(=O)N(CCCN(C)C)CCC(=O)N(CCC(=O)N(CCC(=O)N(CCCN(C)C)CCC(=O)N(CCC(=O)N(CCC(=O)N(CCCN(C)C)CCC(=O)N(CCC(=O)N(CCC(=O)N(CCCN(C)C)CCC(=O)N(CCC(=O)N[C@@H](CCCCN)C(N)=O)CC(C)C)Cc1ccccc1)CC(C)C)Cc1ccccc1)CC(C)C)Cc1ccccc1)CC(C)C)Cc1ccccc1)CC(C)C)Cc1ccccc1 |
| 256 (≈ 126 µM) | CC(=O)N(CCC(=O)N(CCC(=O)N(CCN)CCC(=O)N(CCC(=O)N(CCC(=O)N(CCN)CCC(=O)N(CCC(=O)N(CCC(=O)N(CCN)CCC(=O)N(CCC(=O)N(CCC(=O)N(CCN)CCC(=O)N(CCC(=O)N(CCC(=O)N(CCN)CCC(=O)N[C@@H](CCCCN)C(N)=O)CC(C)C)CC(C)C)CC(C)C)CC(C)C)CC(C)C)CC(C)C)CC(C)C)CC(C)C)CC(C)C)CC(C)C |
| 256 (≈ 146 µM) | CC(=O)NCCC(=O)N(CCC(=O)N(CCN)CCC(=O)NCCC(=O)N(CCC(=O)N(CCN)CCC(=O)NCCC(=O)N(CCC(=O)N(CCN)CCC(=O)NCCC(=O)N(CCC(=O)N(CCN)CCC(=O)NCCC(=O)N(CCC(=O)N(CCN)CCC(=O)N[C@@H](CCCCN)C(N)=O)CC(C)C)CC(C)C)CC(C)C)CC(C)C)CC(C)C |
| 128 (≈ 65.1 µM) | CC(=O)N(CCC(=O)N(CCC(=O)N(CCCN(C)C)CCC(=O)N(CCC(=O)N(CCC(=O)N(CCCN(C)C)CCC(=O)N(CCC(=O)N(CCC(=O)N(CCCN(C)C)CCC(=O)N(CCC(=O)N(CCC(=O)N(CCCN(C)C)CCC(=O)N[C@@H](CCCCN)C(N)=O)CC(C)C)Cc1ccccc1)CC(C)C)Cc1ccccc1)CC(C)C)Cc1ccccc1)CC(C)C)Cc1ccccc1 |
| 128 (≈ 53.1 µM) | CC(=O)N(CCC(=O)N(CCC(=O)N(CCCN(C)C)CCC(=O)N(CCC(=O)N(CCC(=O)N(CCCN(C)C)CCC(=O)N(CCC(=O)N(CCC(=O)N(CCCN(C)C)CCC(=O)N(CCC(=O)N(CCC(=O)N(CCCN(C)C)CCC(=O)N(CCC(=O)N(CCC(=O)N(CCCN(C)C)CCC(=O)N[C@@H](CCCCN)C(N)=O)CC(C)C)Cc1ccccc1)CC(C)C)Cc1ccccc1)CC(C)C)Cc1ccccc1)CC(C)C)Cc1ccccc1)CC(C)C)Cc1ccccc1 |
